Measurements from the EternaBench riboswitch data.

Test system: MS2 coat protein
Experiment: apparent Kd, MS2 coat protein; higher = weaker binding; RNA-MaP array; FMN 200 µM where present
Method in brief: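 In 100 mM Tris-HCl pH 7.5, 80 mM KCl, 4 mM MgCl2, BSA, DTT, yeast tRNA and Tween-20, SNAP-549-labelled MS2 coat protein was titrated from 0.7 or 1.5 nM, doubling to 3 µM, over designs transcribed by stalled E. coli RNA polymerase on Illumina sequencing-chip clusters. This was done first without ligand, then with ligand held constant. After green signal was normalised to red-channel RNA signal and control-cluster median Fmax, the apparent Kd was taken as the median of filtered per-cluster binding-curve fits.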

[1] = designed as: OFF switch for flavin mononucleotide, no ligand
[2] = ligand present: flavin mononucleotide, designed as: OFF switch for flavin mononucleotide
[3] = designed as: ON switch for flavin mononucleotide, no ligand
[4] = ligand present: flavin mononucleotide, designed as: ON switch for flavin mononucleotide

Row | Sequence | apparent Kd [1] [nM] | apparent Kd [2] [nM] | apparent Kd [3] [nM] | apparent Kd [4] [nM]
1 | CACGAUGAUGUAGGAUAUAUGCUGGAAUACAGCAUAGAAGGACAUGAGGAUCACCCAUGUUAAGUGCCUCCAAGUAACAUCGUG | 15.4 | 22.4 |  | 
2 | AUUGAUGUUGAGGAUAUGCUUUUAUUUAUUAUAGCAGAAGGCGAUACAUGAGGAUCACCCAUGUUCAUGGCUUU | 11.8 | 14.9 |  | 
3 | UUUACAUGAGGAUCACCCAUGUCUGUCACACGUAUGUGCAAUCAGGAUAUGAUCUCAAGAAUGAAUUAGAAGGGAUAAAGAGAA |  |  | 212 | 250
4 | GCUAGUAUUGCAGGAUAUUGAGAAUAAUUAUUACAAGAAGGGCAUAACAUGAGGAUCACCCAUGUUUUCCUUAAUGAUACUAGC | 5.33 | 5.59 |  | 
5 | CACUCACAUGAGGAUCACCCAUGUCCUAGCAGGUCAGGAUAUAGCUCGGAUGCGUUGAGUCUAGAAGGGACACGUU |  |  | 96.7 | 62.5
6 | CCUCCUGGUCAGGAUAUCGGACGUUUUAUUCGACGAGAAGGGACCACAUGAGGAUCACCCAUGUGAUGAAGAAC | 42.4 | 182 |  | 
7 | CGUGUUCCACAGAAGGCAUGGGACACAUGAGGAUCACCCAUGUCACUGAUGAGGAUAUGUAAAAGGAGCGAGGUGCAAGAAUAG |  |  | 158 | 23.7
8 | GAAGCACGCAUUAACAUGAGGAUCACCCAUGUCAAAAGACGUGAGGAUAUGGAUCUGAAGAAGAUCCAGAAGGCACCGUGCUAA |  |  | 8.41 | 5.3
9 | CGCGAACAUGAGGAUCACCCAUGUGAAAAACAUAGAGGAUAUGUCGCAUGCGUGUAAAAGACAGAAGGCUAUCGCG |  |  | 76.7 | 27.9
10 | GUUGUUUGAGGAUAUACAUGAGGAUCACCCAUGUGUGUCCAUACGCGUGAGUCUUCGUGUAGAAGGCGGGCGGC | 13.7 | 14.7 |  | 
11 | CCCUAGGUAGGAUAUACUUGGGCUCGGCUGAUGUGCUUAAAACAUGAGGAUCACCCAUGUAGAAGGACUAAGGC | 15.3 | 12.9 |  | 
12 | AAAAUGAGUCAAGGAUAUCCGAGCAGAAUGCUAGGAGAAGGUGACAUGAGGAUCACCCAUGUCUCUCCGAGCAUGGUAUUCUCA | 27.1 | 31.9 |  | 
13 | AGUCGGAGCAGAGGAUAUUACAUGAGGAUCACCCAUGUAUGAACCAAUAGCUGGAAACAGCAAUGUAAGAAGGCUGCUCCGACA | 37.6 | 426 |  | 
14 | GCAGCACAUGAGGAUCACCCAUGUCUUCGGAGUCGAGGAUAUGGUCACUGUAAACAGUGGCCAGAAGGCGAGUUGC |  |  | 31.7 | 27.2
15 | CUGGACGUCGUAGGAUAUGUAGGAUAUUCCUACAUGAGGAUCACCCAUGUUGACAUGGAAGAAGGACAGAAGGACGAUGUCCAU |  |  | 229 | 4.55
16 | GUUAGGAAUCUAGCGAACAUGAGGAUCACCCAUGUUAGUGGGAAGGAUAUGGUACAGAAACUGUACCAGAAGGUCUUAUUGUUU |  |  | 398 | 305
17 | UCAUGGUAGCAGGAUAUGCUAUUUAUUUUUUAUGCAGAAGGGCUUACAUGAGGAUCACCCAUGUGUUAGGUUUA | 113 | 25.2 |  | 
18 | AGUAAAGGCCUGAGGUGUCCGAACAUGAGGAUCACCCAUGUAGAGGAUAUAGGUGGAAGUGACUCCUAGAAGGCUACGUGUCAU | 6.18 | 8.18 |  | 
19 | GGAUCGAUGUAGAAGGCUGUCCUAAAAUAGGACAGAGGAUAUACAUGAGGAUCACCCAUGUACUCCUUUAAAAUGAUCCAAAUA | 5.53 | 10.3 |  | 
20 | GGAAGAAUGAUACCUUUUUAUUACAUGAGGAUCACCCAUGUGCAGGAUAUCGAUUAUUAUAGUUUCGAGAAGGGCAAGAAUUGU | 19.7 | 52.4 |  | 
21 | AUAUAUAGUGUGAGGAUAUGCUGGUCCUUGGAUCAGCAGAAGGCACAUGAGGAUCACCCAUGUAGUUUAUUUUA | 31.7 | 76.7 |  | 
22 | AAUUAAUUAAUUAAGUACAUGAGGAUCACCCAUGUAAGUGAUCAGGAUAUCAGCUCGAUUAGAGCUGAGAAGGGAUCCAUGUAC |  |  | 531 | 303
23 | CAUAUACAGGGAGGAUAUAACAUGAGGAUCACCCAUGUGCAAUCCUCAAUGUUAGAAGGCCCAAUAGAAUCGCAAAAGGCAUCC | 8.51 | 4.96 |  | 
24 | GAUUUACAUGAGGAUCACCCAUGUGAGGAUAUGGAAUGGCUCAUUGUCUGAUUUCCUUCUAGAAGGCACAUCUG | 54.2 | 54.9 |  | 
25 | UCCACGUGUGCAGGAUAUCCCACGAGCGCAACAUGAGGAUCACCCAUGUACCUGAGUCUCGGAACGGAGAAGGGUACAUGUUAA |  |  | 340 | 45.2
26 | UAUGUUGUUGUGAGGAUAUACUUAGUUUGACCGUAGUAGAAGGCACAUGAGGAUCACCCAUGUAGAUGUUUGGU | 15.8 | 29.5 |  | 
27 | GCAUGCAAGUAGAAGGACGGAUAUUUUGAAAACGUAGGAUAUACAGAAUCAUAUCCACAAGGUAACAUGAGGAUCACCCAUGUA | 10.5 | 9.58 |  | 
28 | GCCAACGCAUGAGGAUAUGCUCCCGUUUCGGGAGCAGAAGGCAUGUCAUAAGACAUGAGGAUCACCCAUGUAGUUAAGAUGGCA |  |  | 474 | 20.1

Row | Sequence | apparent Kd [1] [nM] | apparent Kd [2] [nM] | apparent Kd [3] [nM] | apparent Kd [4] [nM]
29 | ACAUGAGGAUCACCCAUGUGAAAACAAUGGCUGACACAGAGAUAGGAUAUAUGUGCAUAUCAAACAUAGAAGGGUCAUAACUGG | 50 | 50.6 |  | 
30 | ACAAAUGGAGGAUAUACAUGAGGAUCACCCAUGUUUAUCCUACAUGUGUGAUAAUAAUGUAGAAGGCCAUUUGA | 19.7 | 13.2 |  | 
31 | CUGAUGUUAGGAUAUCAGGUUGUGCGCGAAGGCGGGCGGCAUGAGAAGGAACAUGAGGAUCACCCAUGUGACGA | 29.4 | 85 |  | 
32 | ACGAGUACAGGAUAUACAUGAGGAUCACCCAUGUGAGAAUUAAGUGGCGUACCACAAAGUAGAAGGGUACUCGA | 40.3 | 236 |  | 
33 | GGAUAGGACAGAGGAUAUACGUGGUAGAGAUACUAGCAAAAUUUCCUCACAUGAGGAUCACCCAUGUAGAAGGCUGUCCUAUCG | 532 | 19.1 |  | 
34 | GGGUUUGGAGGAUAUACAAUGGGUUUGGGAAACCGGGCCCUACAUGAGGAUCACCCAUGUAGAAGGCCGGGCCC | 14.8 | 15.8 |  | 
35 | AAAAUACAUGAGGAUCACCCAUGUGAGUCGAACGCAGGAUAUCGCCGUUGAAAAGGGCGGCGAGAAGGGUGCCGAA |  |  | 62.5 | 46.8
36 | UCAGGCUUCGAGAAGGACAUGAAUCGUAGCAUUGCUACGAUCAUUGAUACAUGAGGAUCACCCAUGUAGGAUAUCGGAGUCUGC | 5.99 | 6.75 |  | 
37 | AGGGUGGGCUCAGGAUAUCAGGAAGAGAUGUGGACAUGAGGAUCACCCAUGUACCAGUGUUGUUAUGAGAAGGGAGAUACUGUA |  |  | 52.3 | 28.8
38 | CUUUCCAGGUAGAAGGGAUUACUACAUGAGGAUCACCCAUGUCGAUUGAUCAGGAUAUGCCUGUCACGACGCGUGAUGCUAGAG |  |  | 322 | 66.3
39 | GGUGGCGUGAUAACGCUAGAUAUAACAUGAGGAUCACCCAUGUAGGAUAUCCCGCCGAGAGGGCGGGAGAAGGACAAUCAAUGG | 45.2 | 47.2 |  | 
40 | UCUCAGUGAGGAUAUGCCAGGGACUAAUUCGUCCACCCGUCGCAGAAGGCACAUGAGGAUCACCCAUGUGGAUG | 109 | 54.5 |  | 
41 | AAGCACAGAGGAUAUACAUGGGUGAUAAAAAUCAUGUAAAAACAUGAGGAUCACCCAUGUAGAAGGCUGUGCAA | 22 | 23.1 |  | 
42 | UUCAGCUCGUCAGGAUAUACGUCACUGCUUCGGCAGUGUGGUAAGAUCACAUGAGGAUCACCCAUGUAGAAGGGACGAGCUGAA | 12.5 | 254 |  | 
43 | GUGUGCUGAGGAUAUACAGAGGAAGAUAAGAUAAGAUAAUCACAUGAGGAUCACCCAUGUAGAAGGCAGAGUGU | 23.7 | 35.5 |  | 
44 | AGCAUGUAAGGAUAUGCAAGUGGUAUGGAUCGUACCAGAAAGCAGAAGGUACAUGAGGAUCACCCAUGUGCUCC | 29.2 | 67.5 |  | 
45 | ACACGUGUGUCAGGAUAUCACACUAAUUGGACUAACUAUAUGAAAGCACAUGAGGAUCACCCAUGUGAGAAGGGACGCCACCUG | 12 | 9.97 |  | 
46 | UGGUACAUGGGAGGAUAUGGAGUGAAGACAUGAGGAUCACCCAUGUUAUAAAUGCCGAGAGGCAACUAGAAGGCCCAUGUACCU |  |  | 77.7 | 14.3
47 | GGAUAGGACAGAGGAUAUACGUGCUAGAGAUACUAGCAAAAUUUCCUCACAUGAGGAUCACCCAUGUAGAAGGGUGUCCUAUCG | 12.9 | 12.7 |  | 
48 | GUAGGGUCAGGAUAUACUGGCUGAGGGAUGUAUUGUAGUUGGUAGAAGGGACAUGAGGAUCACCCAUGUAAGUA | 35.4 | 34 |  | 
49 | CUAGCGUAUGUAGGAUAUCGGACUGUUUCAGUCUGAGAAGGACAUGAGGAUCACCCAUGUAUAGCUACGUGAGUAGCUCGCUAG | 20.4 | 32.4 |  | 
50 | AUCUAUCAUGUAGGAUAUGCGUGGCGAAGCUAUGCAGAAGGACAUGAGGAUCACCCAUGUCUUUCUGUCUGCGGACGGACAGGA | 23.6 | 72.7 |  | 
51 | CUGUACAUAUCAGGAUAUCUAUUUCCUACAUGAGGAUCACCCAUGUAGGUGAUCACCCAAGUAAAGGAGAAGGGAUAUGUAUAG |  |  | 66.4 | 23.7
52 | CCAUGGCUGUGAGGAUAUGUCUGACAAAGUCAGACAGAAGGCACAUGAGGAUCACCCAUGUGAAAACACCAACAAAAGCCAUGG | 5.93 | 6.9 |  | 
53 | AAAGCCAACGAAGGAUAUACAAACAUGAGGAUCACCCAUGUGUCUUUCGUGUAACUGGAAUUCGGGUAGAAGGUCGUUGACAUA | 14.9 | 21.7 |  | 
54 | GUGAAGAUAGCAGGAUAUCUAUUUCCUACAUGAGGAUCACCCAUGUAGGUGAUCAGCCGAGUAAAGGAGAAGGGCUAUCUUUAC |  |  | 22.8 | 9.29
55 | AGUGUCAUCGAGAAGGCCUUAACAUGAGGAUCACCCAUGUUAUAACAUGGGAGGAUAUCGAUGAUACAGCUACGUUUCGUAGCA |  |  | 286 | 18.2
